Data taken from ChEMBL document CHEMBL3102784, “Salicylanilide diethyl phosphates: synthesis, antimicrobial activity and cytotoxicity” (Bioorg Med Chem, 2014).
In brackets after ≈: the same amount, converted by molar mass. Activity calls are given as the source filed them. No cut-off for these calls is given here.

Key:
[1] = test system: Mycobacterium avium; test: Antimycobacterial activity against isoniazid, rifampicin, ethambutol and ofloxacin-resistant Mycobacterium avium My 330/88 after 21 days; assay type: functional; settings: My 330/88, 504 h
In short: (§1)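 Micromethod MIC in Šula's semisynthetic medium at 37 °C. Compounds added in DMSO at 1000 down to 0.032 µmol/L. Isoniazid standard in sterile water at 0.5–250 µmol/L. Inocula: H37Rv 10^3, M. avium 10^5, M. kansasii 10^4. Read at 14 and 21 d, plus 7 d for M. kansasii.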

[2] = test system: Mycobacterium avium; test: Antimycobacterial activity against isoniazid, rifampicin, ethambutol and ofloxacin-resistant Mycobacterium avium My 330/88 after 14 days; assay type: functional; settings: My 330/88, 336 h; in short: as §1
[3] = test system: Mycobacterium tuberculosis; test: Antimycobacterial activity against Mycobacterium tuberculosis H37Rv My 331/88 after 21 days; assay type: functional; settings: H37Rv My 331/88, 504 h; in short: as §1
[4] = test system: Mycobacterium tuberculosis; test: Antimycobacterial activity against Mycobacterium tuberculosis H37Rv My 331/88 after 14 days; assay type: functional; settings: H37Rv My 331/88, 336 h; in short: as §1
[5] = test system: Trichophyton mentagrophytes; test: Antifungal activity against Trichophyton mentagrophytes 445 after 120 hrs by broth microdilution method; assay type: functional; settings: Trichophyton mentagrophytes, 445, 120 h
In short: (§2)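 Filamentous dermatophyte tested by broth microdilution in RPMI 1640 with glutamine, fluconazole as reference. Value expressed as IC50 relative to growth control. Read at 72 and 120 h.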

[6] = test system: Trichophyton mentagrophytes; test: Antifungal activity against Trichophyton mentagrophytes 445 after 72 hrs by broth microdilution method; assay type: functional; settings: Trichophyton mentagrophytes, 445, 72 h; in short: as §2
[7] = test system: Lichtheimia corymbifera; test: Antifungal activity against Absidia corymbifera 272 after 48 hrs by broth microdilution method; assay type: functional; settings: Lichtheimia corymbifera, 272, 48 h
In short: (§3)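 Broth microdilution in RPMI 1640 with glutamine, fluconazole as reference. For yeasts, MIC is ≥80% growth reduction (IC80) versus control. For filamentous fungi, the value is expressed as IC50. Readings at 24 and 48 h.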

[8] = test system: Lichtheimia corymbifera; test: Antifungal activity against Absidia corymbifera 272 after 24 hrs by broth microdilution method; assay type: functional; settings: Lichtheimia corymbifera, 272, 24 h; in short: as §3
[9] = test system: Aspergillus fumigatus; test: Antifungal activity against Aspergillus fumigatus 231 after 48 hrs by broth microdilution method; assay type: functional; settings: Aspergillus fumigatus, 231, 48 h; in short: as §3
[10] = test system: Aspergillus fumigatus; test: Antifungal activity against Aspergillus fumigatus 231 after 24 hrs by broth microdilution method; assay type: functional; settings: Aspergillus fumigatus, 231, 24 h; in short: as §3
[11] = test system: Trichosporon asahii; test: Antifungal activity against Trichosporon asahii 1188 after 48 hrs by broth microdilution method; assay type: functional; settings: Trichosporon asahii, 1188, 48 h; in short: as §3
[12] = test system: Trichosporon asahii; test: Antifungal activity against Trichosporon asahii 1188 after 24 hrs by broth microdilution method; assay type: functional; settings: Trichosporon asahii, 1188, 24 h; in short: as §3
[13] = test system: Pichia kudriavzevii; test: Antifungal activity against Candida krusei E28 after 48 hrs by broth microdilution method; assay type: functional; settings: E28, 48 h; in short: as §3
[14] = test system: Pichia kudriavzevii; test: Antifungal activity against Candida krusei E28 after 24 hrs by broth microdilution method; assay type: functional; settings: E28, 24 h; in short: as §3
[15] = test system: Candida albicans; test: Antifungal activity against Candida albicans ATCC 44859 after 48 hrs by broth microdilution method; assay type: functional; settings: ATCC 44859, 48 h; in short: as §3
[16] = test system: Candida albicans; test: Antifungal activity against Candida albicans ATCC 44859 after 24 hrs by broth microdilution method; assay type: functional; settings: ATCC 44859, 24 h; in short: as §3
[17] = test system: Nakaseomyces glabratus; test: Antifungal activity against Candida glabrata 20/I at 500 micromol/L after 24 to 48 hrs by broth microdilution method; assay type: functional, organism-based; in short: as §3
[18] = test system: Candida tropicalis; test: Antifungal activity against Candida tropicalis 156 at 500 micromol/L after 24 to 48 hrs by broth microdilution method; assay type: functional, organism-based; in short: as §3
[19] = test system: Pseudomonas aeruginosa; test: Antibacterial activity against Pseudomonas aeruginosa CCM 1961 at 500 micromol/L after 24 to 48 hrs by broth microdilution method; assay type: functional, organism-based
In short: (§4)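 Broth microdilution in Mueller–Hinton broth, compounds dissolved in DMSO, tested over a dilution series from 500 downward. MIC taken as ≥95% growth reduction (IC95) versus drug-free control. Benzylpenicillin comparator. Readings at 24 and 48 h.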

[20] = test system: Klebsiella pneumoniae; test: Antibacterial activity against ESBL-positive Klebsiella pneumoniae J 14368/08 at 500 micromol/L after 24 to 48 hrs by broth microdilution method; assay type: functional, organism-based; in short: as §4
[21] = test system: Klebsiella pneumoniae; test: Antibacterial activity against Klebsiella pneumoniae D 11750/08 at 500 micromol/L after 24 to 48 hrs by broth microdilution method; assay type: functional, organism-based; in short: as §4
[22] = test system: Escherichia coli; test: Antibacterial activity against Escherichia coli CCM 4517 at 500 micromol/L after 24 to 48 hrs by broth microdilution method; assay type: functional, organism-based; in short: as §4
[23] = test system: Enterococcus sp.; test: Antibacterial activity against Enterococcus sp. J 14365/08 at 500 micromol/L after 24 to 48 hrs by broth microdilution method; assay type: functional, organism-based; in short: as §4
[24] = test system: Staphylococcus epidermidis; test: Antibacterial activity against Staphylococcus epidermidis H 6966/08 after 48 hrs by broth microdilution method; assay type: functional; settings: H 6966/08, 48 h; in short: as §4
[25] = test system: Staphylococcus epidermidis; test: Antibacterial activity against Staphylococcus epidermidis H 6966/08 after 24 hrs by broth microdilution method; assay type: functional; settings: H 6966/08, 24 h; in short: as §4
[26] = test system: Staphylococcus aureus; test: Antibacterial activity against methicillin-resistant Staphylococcus aureus H 5996/08 after 48 hrs by broth microdilution method; assay type: functional; settings: H 5996/08, 48 h; in short: as §4
[27] = test system: Staphylococcus aureus; test: Antibacterial activity against methicillin-resistant Staphylococcus aureus H 5996/08 after 24 hrs by broth microdilution method; assay type: functional; settings: H 5996/08, 24 h; in short: as §4
[28] = test system: Staphylococcus aureus; test: Antibacterial activity against Staphylococcus aureus CCM 4516/08 after 48 hrs by broth microdilution method; assay type: functional; settings: CCM 4516/08, 48 h; in short: as §4
[29] = test system: Staphylococcus aureus; test: Antibacterial activity against Staphylococcus aureus CCM 4516/08 after 24 hrs by broth microdilution method; assay type: functional; settings: CCM 4516/08, 24 h; in short: as §4
[30] = test system: Mycobacterium kansasii; test: Antimycobacterial activity against Mycobacterium kansasii 6509/96 after 21 days; assay type: functional; settings: 6509/96, 504 h; in short: as §1
[31] = test system: Mycobacterium kansasii; test: Antimycobacterial activity against Mycobacterium kansasii 6509/96 after 14 days; assay type: functional; settings: 6509/96, 336 h; in short: as §1
[32] = test system: Mycobacterium kansasii; test: Antimycobacterial activity against Mycobacterium kansasii 6509/96 after 7 days; assay type: functional; settings: 6509/96, 168 h; in short: as §1
[33] = test system: Mycobacterium kansasii; test: Antimycobacterial activity against Mycobacterium kansasii My 235/80 after 21 days; assay type: functional; settings: My 235/80, 504 h; in short: as §1
[34] = test system: Mycobacterium kansasii; test: Antimycobacterial activity against Mycobacterium kansasii My 235/80 after 14 days; assay type: functional; settings: My 235/80, 336 h; in short: as §1
[35] = test system: HepG2; test: Cytotoxicity against human HepG2 cells after 24 hrs by CellTiter assay; assay type: cell-based; settings: HepG2, 24 h
In short: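 HepG2 cells (passage 27–33) in MEM with 10% FBS, L-glutamine and NEAA, seeded at 1×10^4 per well. Treated next day with compounds at 0.1–100 µM (or 0.1–25 µmol/L), triplicates, <1% DMSO, for 24 h at 37 °C, 5% CO2. MTS reagent added for 2 h, absorbance read at 490 nm. IC50 taken against untreated (100%) and 10% DMSO (0%) controls.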

[36] = test system: Mycobacterium kansasii; test: Antimycobacterial activity against Mycobacterium kansasii My 235/80 after 7 days; assay type: functional; settings: My 235/80, 168 h; in short: as §1

Row | Compound | MIC [1] [µM] | MIC [2] [µM] | MIC [3] [µM] | MIC [4] [µM] | MIC50 [5] [µM] | MIC50 [6] [µM] | MIC50 [7] [µM] | MIC50 [8] [µM] | MIC50 [9] [µM] | MIC50 [10] [µM] | MIC80 [11] [µM] | MIC80 [12] [µM] | MIC80 [13] [µM] | MIC80 [14] [µM] | MIC80 [15] [µM] | MIC80 [16] [µM] | Activity [17] | Activity [18] | Activity [19] | Activity [20] | further results
1 | CCOP(=O)(OCC)Oc1ccc(Cl)cc1C(=O)Nc1cccc(Br)c1 | 16 (≈ 7.4 µg/mL) | 16 (≈ 7.4 µg/mL) | 4 (≈ 1.85 µg/mL) | 4 (≈ 1.85 µg/mL) | 15.6 (≈ 7.23 µg/mL) | 15.6 (≈ 7.23 µg/mL) | > 500 | > 500 | > 500 | > 500 | > 500 | > 500 | > 500 | > 500 | > 500 | > 500 | inactive | inactive | inactive | inactive | Activity [21]: inactive; Activity [22]: inactive; Activity [23]: inactive; MIC95 [24]: 31.2 µM (≈ 14.5 µg/mL); MIC95 [25]: 15.6 µM (≈ 7.23 µg/mL); MIC95 [26]: 62.5 µM (≈ 28.9 µg/mL); MIC95 [27]: 31.2 µM (≈ 14.5 µg/mL); MIC95 [28]: 31.2 µM (≈ 14.5 µg/mL); MIC95 [29]: 15.6 µM (≈ 7.23 µg/mL); MIC [30]: 8 µM (≈ 3.7 µg/mL); MIC [31]: 8 µM (≈ 3.7 µg/mL); MIC [32]: 8 µM (≈ 3.7 µg/mL); MIC [33]: 8 µM (≈ 3.7 µg/mL); MIC [34]: 8 µM (≈ 3.7 µg/mL); IC50 [35]: 1.81 µM; MIC [36]: 4 µM (≈ 1.85 µg/mL)
2 | CCOP(=O)(OCC)Oc1ccc(Cl)cc1C(=O)Nc1ccc(F)cc1 | 62.5 (≈ 25.1 µg/mL) | 62.5 (≈ 25.1 µg/mL) | 16 (≈ 6.43 µg/mL) | 8 (≈ 3.21 µg/mL) | > 500 | > 500 | > 500 | > 500 | > 500 | > 500 | > 500 | > 500 | > 500 | > 500 | > 500 | > 500 | inactive | inactive | inactive | inactive | Activity [21]: inactive; Activity [22]: inactive; Activity [23]: inactive; MIC95 [24]: > 500 µM; MIC95 [25]: > 500 µM; MIC95 [26]: > 500 µM; MIC95 [27]: > 500 µM; MIC95 [28]: 500 µM (≈ 201 µg/mL); MIC95 [29]: 250 µM (≈ 100 µg/mL); MIC [30]: 32 µM (≈ 12.9 µg/mL); MIC [31]: 32 µM (≈ 12.9 µg/mL); MIC [32]: 16 µM (≈ 6.43 µg/mL); MIC [33]: 32 µM (≈ 12.9 µg/mL); MIC [34]: 32 µM (≈ 12.9 µg/mL); IC50 [35]: 31.4 µM; MIC [36]: 32 µM (≈ 12.9 µg/mL)
